Experimental data: article PMC9660540 (Clinical Cancer Research, 2022)
Like-named read-outs stand apart in the source and are kept apart here.

Tests used:
[1] = Dose-limiting toxicity and RP2D, phase Ia dose escalation; assay type: in vivo, human
In short: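 Phase Ia used Bayesian logistic regression–guided escalation of the oral nanosuspension, with or without durvalumab; capsule cohorts took 75, 150 or 200 mg once daily. A DLT was non-disease-related toxicity before day 21 (monotherapy) or end of cycle 2 (combination), e.g. grade ≥4 neutropenia >7 days or grade ≥3 nonhematologic toxicity.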

[2] = Plasma pharmacokinetics of AZD4635 and active metabolite in patients; assay type: in vivo, human; settings: for half-life: plasma, oral
[3] = tested on: metastatic castration-resistant prostate cancer (mCRPC); test: PSA response in patients with mCRPC; assay type: in vivo, human
[4] = tested on: metastatic castration-resistant prostate cancer (mCRPC); assay type: in vivo, human
In short: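 For the signature, baseline whole-blood RNA (PAXgene) was hybridized (25–100 ng) to a 770-gene NanoString panel and ComBat batch-corrected. The score was the median of normalized log2 expression of 14 adenosine genes; the cohort median split high from low.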

[5] = tested on: colorectal cancer (IO-naïve); test: Tumor response; assay type: in vivo, human
[6] = healthy volunteers; ref [32]; cited from earlier work
CYP1A2 = settings: clinical drug–drug interaction study with fluvoxamine; ref [34]; cited from earlier work

Cc1cc(-c2nnc(N)nc2-c2ccc(F)cc2)cc(Cl)n1 [AZD4635]
DLTs ([1]; capsule formulation, doses of up to 200 mg): no DLTs | Patients with a DLT ([1]; phase Ia, nanosuspension monotherapy 75 mg or 100 mg once daily): No patients | Patients with DLTs ([1]; phase Ia, nanosuspension monotherapy 125 mg twice daily, out of 3 patients): 2 | Accumulation in exposure (Cmax and AUC) ([2]; following multiple dosing): minimal accumulation | PK profile ([2]; human, in vivo): linear and dose-proportional | half-life ([2]; human, median t1/2, after a single dose, across doses): 7.92 to 14.5 h | half-life ([2]; human, t1/2, overall (range, 11–24 hours)): ~14 h | Confirmed PSA responses [3]: 3.3% | PSA50 response [3]: 5.0% | Prostate-specific antigen responses ([3]; responders/evaluable): 3/60 | Median PFS [4]: 10.1 weeks | PFS probability at 24 weeks [4]: 24.2% | PFS probability at 24 weeks ([4]; AZD4635 monotherapy or plus durvalumab, high blood-adenosine signature): 48.9% | PFS probability at 24 weeks ([4]; AZD4635 monotherapy or plus durvalumab, low blood-adenosine signature): 20.6% | Best response of stable disease (SD) after a minimum of 2 cycles [5]: 9 (45.0%) n (%) | AUC of capsule formulation compared with nanosuspension, higher by [6]: ~10% | Cmax of capsule formulation compared with nanosuspension, higher by [6]: approximately 27% | Metabolism (CYP1A2): primarily metabolized by CYP1A2
